Measurements as given in ChEMBL document CHEMBL1154945, “Decahydroisoquinoline derivatives as novel non-peptidic, potent and subtype-selective somatostatin sst(3) receptor antagonists” (Bioorg Med Chem Lett, 2010).

Columns and labels:
D(2) dopamine receptor = D(2) dopamine receptor (Homo sapiens, UniProt P14416); test: Binding affinity to dopamine D2 receptor
[1] = biological target: T1, Somatostatin receptor type 3 (Homo sapiens, UniProt P32745); test: Antagonist activity at human recombinant SST3 receptor expressed in CHO cells assessed as inhibition of SRIF14-induced cAMP accumulation; assay type: functional, cell-based
T1 sequence (P32745 whole entry): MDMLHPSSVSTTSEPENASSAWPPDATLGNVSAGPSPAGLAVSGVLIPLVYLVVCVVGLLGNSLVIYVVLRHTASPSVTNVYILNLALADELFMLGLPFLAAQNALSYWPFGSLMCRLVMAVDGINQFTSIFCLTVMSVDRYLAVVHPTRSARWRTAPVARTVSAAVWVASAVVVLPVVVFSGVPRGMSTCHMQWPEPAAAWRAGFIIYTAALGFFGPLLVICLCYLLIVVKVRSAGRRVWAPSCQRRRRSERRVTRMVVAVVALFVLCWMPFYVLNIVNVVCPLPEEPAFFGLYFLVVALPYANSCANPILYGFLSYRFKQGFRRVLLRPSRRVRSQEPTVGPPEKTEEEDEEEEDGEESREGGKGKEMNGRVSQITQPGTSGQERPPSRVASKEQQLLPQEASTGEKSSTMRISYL
Summary of the method: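 cAMP-based functional assay with human recombinant sst3 receptors expressed in CHO cells; test agent's antagonism of SRIF-14 response measured, pKB derived; n = 6.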

[2] = biological target: Somatostatin receptor type 1 (Homo sapiens, UniProt P30872); test: Binding affinity to human SST1 receptor
Somatostatin receptor type 1 (Homo sapiens, UniProt P30872), sequence (P30872 whole entry): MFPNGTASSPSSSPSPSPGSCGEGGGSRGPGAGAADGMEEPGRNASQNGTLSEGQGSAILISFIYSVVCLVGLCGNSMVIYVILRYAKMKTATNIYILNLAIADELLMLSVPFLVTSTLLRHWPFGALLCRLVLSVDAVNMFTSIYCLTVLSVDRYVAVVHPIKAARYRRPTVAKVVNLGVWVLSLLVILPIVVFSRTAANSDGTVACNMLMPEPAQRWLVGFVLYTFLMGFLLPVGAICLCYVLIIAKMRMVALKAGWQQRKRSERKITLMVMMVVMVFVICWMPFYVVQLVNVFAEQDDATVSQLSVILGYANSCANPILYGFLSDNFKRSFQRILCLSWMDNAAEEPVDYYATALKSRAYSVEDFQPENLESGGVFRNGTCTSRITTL

[3] = Ratio of drug level in brain to plasma in mouse at 3 mg/kg, po after 1 hr by LC-MS based method; assay type: ADME, organism-based; set-up: dose 3 mg/kg, route oral; settings: brain and plasma
Summary of the method: (§1)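 Mice and rats dosed orally at 3 mg/kg with unlabelled drug; plasma and brain sampled 1 h after dosing and analysed by LC–MS (LOQ 0.4 ng/ml plasma, 2 ng/g brain); brain/plasma ratio calculated.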

[4] = biological target: Somatostatin receptor type 2 (Rattus norvegicus, UniProt P30680); test: Displacement of [125I]SRIF-14 from rat cortex membrane SST2 receptor
Somatostatin receptor type 2 (Rattus norvegicus, UniProt P30680), sequence (P30680 whole entry): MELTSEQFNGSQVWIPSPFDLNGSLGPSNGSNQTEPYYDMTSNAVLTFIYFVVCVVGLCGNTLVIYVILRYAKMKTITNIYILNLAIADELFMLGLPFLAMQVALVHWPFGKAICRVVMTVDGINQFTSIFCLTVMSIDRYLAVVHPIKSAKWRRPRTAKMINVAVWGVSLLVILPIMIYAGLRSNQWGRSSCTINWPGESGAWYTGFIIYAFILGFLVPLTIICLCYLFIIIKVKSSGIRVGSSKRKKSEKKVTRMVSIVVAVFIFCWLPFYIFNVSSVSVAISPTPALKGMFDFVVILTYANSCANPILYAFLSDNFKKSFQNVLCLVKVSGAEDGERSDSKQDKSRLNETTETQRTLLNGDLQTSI

[5] = biological target: T2, 5-hydroxytryptamine receptor 2C (Homo sapiens, UniProt P28335); test: Binding affinity to 5HT2C receptor
T2 sequence (P28335 whole entry): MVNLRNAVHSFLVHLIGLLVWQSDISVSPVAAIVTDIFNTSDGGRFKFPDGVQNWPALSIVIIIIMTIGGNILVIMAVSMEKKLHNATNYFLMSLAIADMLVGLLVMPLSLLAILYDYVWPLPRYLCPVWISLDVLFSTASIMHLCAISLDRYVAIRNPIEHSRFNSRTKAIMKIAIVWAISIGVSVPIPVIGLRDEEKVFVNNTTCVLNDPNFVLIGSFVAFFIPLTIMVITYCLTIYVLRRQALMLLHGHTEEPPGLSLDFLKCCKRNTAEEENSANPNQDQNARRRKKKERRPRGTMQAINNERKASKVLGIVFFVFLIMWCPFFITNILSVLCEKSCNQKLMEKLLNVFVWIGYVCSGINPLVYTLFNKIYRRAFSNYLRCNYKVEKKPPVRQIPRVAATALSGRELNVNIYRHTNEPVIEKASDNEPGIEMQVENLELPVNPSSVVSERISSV

[6] = biological target: Somatostatin receptor type 4 (Homo sapiens, UniProt P31391); test: Binding affinity to human SST4 receptor
Somatostatin receptor type 4, sequence (P31391 whole entry): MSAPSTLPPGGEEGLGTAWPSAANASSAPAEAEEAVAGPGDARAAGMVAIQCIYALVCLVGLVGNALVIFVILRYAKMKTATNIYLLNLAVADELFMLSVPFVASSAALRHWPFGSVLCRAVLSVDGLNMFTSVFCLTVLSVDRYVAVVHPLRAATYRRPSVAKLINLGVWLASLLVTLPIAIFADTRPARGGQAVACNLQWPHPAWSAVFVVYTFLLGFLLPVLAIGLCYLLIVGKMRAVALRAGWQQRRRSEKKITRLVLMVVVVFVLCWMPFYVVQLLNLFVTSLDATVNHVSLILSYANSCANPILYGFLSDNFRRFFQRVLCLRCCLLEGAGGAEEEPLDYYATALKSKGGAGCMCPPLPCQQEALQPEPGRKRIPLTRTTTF

[7] = biological target: Somatostatin receptor type 5 (Homo sapiens, UniProt P35346); test: Binding affinity to human SST5 receptor
Somatostatin receptor type 5, sequence (P35346 whole entry): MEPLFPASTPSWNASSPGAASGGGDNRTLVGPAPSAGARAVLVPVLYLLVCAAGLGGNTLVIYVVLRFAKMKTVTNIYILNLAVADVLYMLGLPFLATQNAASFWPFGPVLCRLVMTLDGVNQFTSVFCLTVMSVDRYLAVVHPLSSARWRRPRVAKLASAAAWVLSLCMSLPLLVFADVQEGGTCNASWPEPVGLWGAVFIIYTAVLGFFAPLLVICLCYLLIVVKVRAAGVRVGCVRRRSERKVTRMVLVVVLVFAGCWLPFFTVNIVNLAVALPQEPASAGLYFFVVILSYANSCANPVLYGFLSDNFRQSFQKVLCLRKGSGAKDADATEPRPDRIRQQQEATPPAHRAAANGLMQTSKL

Homo sapiens [8] = species on record: Homo sapiens; test: Selectivity for human SST3 over human SST2
[9] = Oral bioavailability in rat at 3 mg/kg; assay type: ADME, organism-based; settings: in vivo
Summary of the method: (§2)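 Unlabelled drug given orally (3 mg/kg) and intravenously (1 mg/kg) to mice and rats; plasma quantified by LC–MS (LOQ 0.4 ng/ml); absolute bioavailability estimated from the two routes.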

Homo sapiens [10] = species on record: Homo sapiens; test: Selectivity for human SST3 over human SST1
[11] = Apparent terminal half life in rat plasma at 1 mg/kg, iv; assay type: ADME, organism-based; set-up: dose 1 mg/kg, route intravenous
Summary of the method: (§3)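 Unlabelled drug dosed intravenously at 1 mg/kg to mice and rats; plasma analysed by LC–MS (LOQ 0.4 ng/ml); apparent terminal half-life computed from plasma levels.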

[12] = biological target: T3, Alpha-1A adrenergic receptor (Homo sapiens, UniProt P35348); test: Binding affinity to Alpha-1A adrenergic receptor
T3 sequence (P35348 whole entry): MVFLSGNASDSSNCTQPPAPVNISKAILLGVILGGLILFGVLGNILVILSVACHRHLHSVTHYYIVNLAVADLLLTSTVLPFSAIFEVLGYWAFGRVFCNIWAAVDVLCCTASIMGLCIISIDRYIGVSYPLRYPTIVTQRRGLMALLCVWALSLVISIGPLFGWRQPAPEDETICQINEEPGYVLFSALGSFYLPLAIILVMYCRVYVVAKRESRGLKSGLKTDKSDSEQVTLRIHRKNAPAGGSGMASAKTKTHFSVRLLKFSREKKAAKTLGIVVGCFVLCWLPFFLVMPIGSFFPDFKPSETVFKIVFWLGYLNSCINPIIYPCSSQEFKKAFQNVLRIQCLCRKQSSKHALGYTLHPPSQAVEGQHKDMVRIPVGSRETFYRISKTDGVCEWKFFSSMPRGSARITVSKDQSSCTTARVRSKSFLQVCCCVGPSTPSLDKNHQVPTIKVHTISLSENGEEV

[13] = Oral bioavailability in mouse at 3 mg/kg; assay type: ADME, organism-based; settings: in vivo; summary of the method: as §2
Homo sapiens [14] = species on record: Homo sapiens; test: Selectivity for human SST3 over human SST5
[15] = Inhibition of CYP450; assay type: ADME
Summary of the method: (§4)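 Inhibition of the five principal human cytochrome P450 isoenzymes screened by a microplate-based, direct fluorometric assay.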

[16] = biological target: Somatostatin receptor type 1 (Rattus norvegicus, UniProt P28646); test: Displacement of [125I]SRIF-14 from rat cortex membrane SST1 receptor
Somatostatin receptor type 1 (Rattus norvegicus, UniProt P28646), sequence (P28646 whole entry): as the sequence (P30872 whole entry) above, with S8P, S11T, P16S, S20G, G25V, G26C, A32S, A45S, T385A, T389S counted along it

[17] = biological target: T1, Somatostatin receptor type 3; test: Binding affinity to human SST3 receptor
[18] = biological target: Somatostatin receptor type 2 (Homo sapiens, UniProt P30874); test: Binding affinity to human SST2 receptor
Somatostatin receptor type 2 (Homo sapiens, UniProt P30874), sequence (P30874 whole entry): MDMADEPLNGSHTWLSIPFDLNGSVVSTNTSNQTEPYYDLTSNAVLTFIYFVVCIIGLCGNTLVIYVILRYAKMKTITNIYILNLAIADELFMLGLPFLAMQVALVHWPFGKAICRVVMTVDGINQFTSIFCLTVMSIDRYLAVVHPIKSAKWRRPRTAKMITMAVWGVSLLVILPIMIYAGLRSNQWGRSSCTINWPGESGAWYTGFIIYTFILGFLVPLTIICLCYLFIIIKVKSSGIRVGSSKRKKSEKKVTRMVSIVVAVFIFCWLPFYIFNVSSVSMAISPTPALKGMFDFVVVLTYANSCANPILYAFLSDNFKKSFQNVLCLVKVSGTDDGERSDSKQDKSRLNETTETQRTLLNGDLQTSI

V79 = test: Genotoxicity against chinese hamster V79 cells by micronucleus test; assay type: toxicity, cell-based, Cricetulus griseus
Cytochrome P450 2D6 = Cytochrome P450 2D6 (Homo sapiens, UniProt P10635); test: Inhibition of CYP2D6; assay type: ADME; summary of the method: as §4
Cytochrome P450 2D6, sequence (P10635 whole entry): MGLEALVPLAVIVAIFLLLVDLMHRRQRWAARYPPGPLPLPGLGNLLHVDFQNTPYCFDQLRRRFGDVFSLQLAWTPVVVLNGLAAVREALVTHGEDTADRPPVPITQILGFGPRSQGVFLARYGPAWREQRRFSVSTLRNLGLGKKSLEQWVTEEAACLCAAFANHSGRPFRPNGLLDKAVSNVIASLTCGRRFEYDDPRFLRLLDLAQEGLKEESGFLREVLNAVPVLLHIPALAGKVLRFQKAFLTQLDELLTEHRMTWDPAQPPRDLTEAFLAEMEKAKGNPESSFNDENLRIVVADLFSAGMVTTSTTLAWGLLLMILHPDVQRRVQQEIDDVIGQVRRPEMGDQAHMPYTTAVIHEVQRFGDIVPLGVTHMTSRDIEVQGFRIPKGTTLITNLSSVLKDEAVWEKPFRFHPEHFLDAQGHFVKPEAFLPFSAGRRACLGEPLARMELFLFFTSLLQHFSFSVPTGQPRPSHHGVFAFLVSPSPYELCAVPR

[19] = Ratio of drug level in brain to plasma in rat at 3 mg/kg, po after 1 hr by LC-MS based method; assay type: ADME, organism-based; set-up: dose 3 mg/kg, route oral; settings: brain and plasma; summary of the method: as §1
[20] = Apparent terminal half life in mouse plasma at 1 mg/kg, iv; assay type: ADME, organism-based; set-up: dose 1 mg/kg, route intravenous; summary of the method: as §3
Homo sapiens [21] = species on record: Homo sapiens; test: Selectivity for human SST3 over human SST4
[22] = biological target: Somatostatin receptor type 3 (Mus musculus, UniProt P30935); test: Displacement of [125I]SRIF-28 from mouse recombinant SST3 receptor
Somatostatin receptor type 3 (Mus musculus, UniProt P30935), sequence (P30935 whole entry): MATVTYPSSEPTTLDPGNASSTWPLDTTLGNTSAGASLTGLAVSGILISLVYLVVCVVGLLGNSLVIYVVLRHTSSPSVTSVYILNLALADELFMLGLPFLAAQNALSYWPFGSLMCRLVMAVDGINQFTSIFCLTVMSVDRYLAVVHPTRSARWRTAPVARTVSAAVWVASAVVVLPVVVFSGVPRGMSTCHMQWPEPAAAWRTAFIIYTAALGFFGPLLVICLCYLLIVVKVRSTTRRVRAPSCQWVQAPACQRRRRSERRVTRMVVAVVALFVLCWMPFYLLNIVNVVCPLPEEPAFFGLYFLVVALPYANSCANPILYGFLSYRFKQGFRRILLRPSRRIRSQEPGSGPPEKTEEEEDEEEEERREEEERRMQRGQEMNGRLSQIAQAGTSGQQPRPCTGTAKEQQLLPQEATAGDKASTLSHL
Summary of the method: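 Radioligand binding on recombinant mouse sst3 receptors with 125I-SRIF28 as tracer; pKD reported, n = 3.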

D(2) dopamine receptor, sequence (P14416 whole entry): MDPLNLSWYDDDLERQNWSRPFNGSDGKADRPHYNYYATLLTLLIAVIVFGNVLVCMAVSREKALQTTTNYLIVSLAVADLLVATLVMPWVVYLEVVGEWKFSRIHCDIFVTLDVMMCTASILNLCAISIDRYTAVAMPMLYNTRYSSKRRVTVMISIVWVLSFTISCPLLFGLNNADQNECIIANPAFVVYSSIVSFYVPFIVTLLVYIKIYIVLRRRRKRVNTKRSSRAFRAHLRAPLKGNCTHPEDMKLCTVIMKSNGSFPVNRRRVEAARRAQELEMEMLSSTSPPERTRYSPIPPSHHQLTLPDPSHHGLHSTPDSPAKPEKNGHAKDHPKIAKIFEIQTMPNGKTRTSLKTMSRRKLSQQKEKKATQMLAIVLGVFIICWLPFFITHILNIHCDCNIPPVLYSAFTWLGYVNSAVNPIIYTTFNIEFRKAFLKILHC

Kd (D(2) dopamine receptor): 741 nM
pKb [1]: 7.88
Kd [2]: 2040 nM
Kp at 1 h [3]: 2.4
Kd [4]: 115 nM
Kd [5]: 427 nM
Kd [6]: 148 nM
Kd [7]: 1120 nM
Ratio (Homo sapiens [8]): > 150
bioavailability [9]: 21%
Ratio (Homo sapiens [10]): > 100
half-life [11]: 5.6 h
Kd [12]: 692 nM
bioavailability [13]: 15%
Ratio (Homo sapiens [14]): > 150
IC50 [15]: > 10000 nM
Kd [16]: 589 nM
Kd [17]: 7.08 nM
Kd [18]: 4570 nM
IC50 (Cytochrome P450 2D6): 6500 nM
Kp at 1 h [19]: 0.4
half-life [20]: 1.5 h
Ratio (Homo sapiens [21]): 21
Kd [22]: 4.9 nM
Compound: COc1ccc(C[C@H](C)CN2C[C@@H]3CCCC[C@@H]3[C@H](C(=O)N3CCN(c4ccc(F)c(F)c4)CC3)C2)cn1.O=C(O)/C=C/C(=O)O
Activity (V79): Non-toxic
